Screening results (PubChem BioAssay)
pPAFAH inh: pPAFAH enzyme inhibitors, primary screen, biochemical, fluorescence polarization, human. Platelet-activating factor acetylhydrolase (Homo sapiens), Q13093. recombinant pPAFAH, FP-rhodamine probe fluorescence polarization. inhibition, % at 3.39 µM. hit rate 1.5% among 330,000;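 active = inhibition above the mean inhibition across the screen plus 3 SD, cut at about 25% in these data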;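 note: inhibitors block binding of the rhodamine activity-based probe so polarization drops; 0% = enzyme with DMSO and 100% = wells lacking pPAFAH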
UCH37 inh: inhibitors of human UCH37 deubiquitinase, primary screen, biochemical, Ub-AMC cleavage, fluorescence | purified proteasome/UCH37 | inhibition, % (test concentration not listed) | hit rate 0.33% among 330,000 | AID 588478, 2011;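 active = mean inhibition over replicate wells above about 20%, limit read from the data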;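 note: 0% = compound-free wells with enzyme and 100% = wells lacking proteasome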
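Material: Human UCH37 enzyme supplied as purified proteasome complex | Schedule: 30 min preincubation with enzyme, 25 min cleavage at room temperature | Detection: AMC fluorescence 355/460 nm | Measure: % inhibition of Ub-AMC cleavage fluorescence | Controls: Wells without proteasome as full block, compound-free enzyme plus substrate as uninhibited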
PAFAH1B3 inh: PAFAH1B3 enzyme inhibitors, primary screen, biochemical, fluorescence polarization, human. recombinant PAFAH1B3, FP-rhodamine probe. Platelet-activating factor acetylhydrolase IB subunit alpha1 (Homo sapiens), Q15102. inhibition, % at 3.39 µM. AID 492972, 2010. hit rate 0.28% among 340,000;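 active = inhibition above the screen-wide average of all tested compounds plus 3 SD, cut at about 25% in these data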;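 note: 0% = enzyme with DMSO only and 100% = wells lacking PAFAH1B3 protein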
Target sequence (Q15102 whole entry, looked up): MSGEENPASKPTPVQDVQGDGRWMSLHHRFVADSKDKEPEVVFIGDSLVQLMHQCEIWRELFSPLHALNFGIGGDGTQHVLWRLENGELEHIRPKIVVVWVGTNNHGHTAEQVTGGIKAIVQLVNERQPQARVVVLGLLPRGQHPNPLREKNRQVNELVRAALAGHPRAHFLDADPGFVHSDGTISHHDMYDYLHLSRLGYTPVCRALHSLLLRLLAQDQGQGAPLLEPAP
PAFAH2 FP inh: PAFAH2 enzyme inhibitors, primary screen, biochemical, fluorescence polarization, human | hit rate 0.99% among 340,000 | recombinant PAFAH2, FP-rhodamine activity probe | inhibition, % at 3.39 µM | Platelet-activating factor acetylhydrolase 2, cytoplasmic (Homo sapiens), Q99487;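 active = inhibition above the mean over all tested compounds plus 3 SD, cut at about 30% in these data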;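 note: inhibitors block probe labeling of enzyme so polarization drops; 0% = enzyme with DMSO and 100% = wells lacking PAFAH2 protein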
GRIN3A LBD mod: binders of NR3A ligand-binding domain, primary screen, biophysical, differential scanning fluorimetry, uHTS. hit rate 2.5% among 340,000. Glutamate receptor ionotropic, NMDA 3A (GRIN3A) ligand-binding domain. Tm shift relative to glycine control, % at 25 µM. NR3A LBD differential scanning fluorimetry, Tm shift; 0% = protein alone, 100% = glycine-bound protein;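 active = melting temperature shift of at least 10% of the positive control shift, at one fixed dose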
PAFAH1B2 FP inh: PAFAH1B2 enzyme inhibitors, primary screen, biochemical, fluorescence polarization, human. Platelet-activating factor acetylhydrolase IB subunit alpha2 (Homo sapiens), P68402. recombinant PAFAH1B2, FP-rhodamine activity probe. inhibition, % at 3.39 µM. hit rate 1.2% among 340,000. AID 492953, 2010;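 active = inhibition above the mean of all tested compounds plus 3 SD, cut at about 24% in these data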;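 note: 0% = enzyme with DMSO and 100% = wells lacking PAFAH1B2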
Target sequence (P68402 whole entry, looked up): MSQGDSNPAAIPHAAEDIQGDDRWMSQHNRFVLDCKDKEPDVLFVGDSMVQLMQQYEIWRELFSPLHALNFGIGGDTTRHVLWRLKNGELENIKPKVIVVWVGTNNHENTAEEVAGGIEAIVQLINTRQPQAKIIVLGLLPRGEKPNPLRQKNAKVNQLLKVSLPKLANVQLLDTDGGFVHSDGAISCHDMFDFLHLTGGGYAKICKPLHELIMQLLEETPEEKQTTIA
Numbers without * were called inactive; . = no result shown. Rows were chosen to be rich in hits. Some 4.8% of all compounds tested hit in one or more screens of this group.

SMILES	pPAFAH inh	UCH37 inh	PAFAH1B3 inh	PAFAH2 FP inh	GRIN3A LBD mod	PAFAH1B2 FP inh
COc1ccccc1COC(=O)CN1C(=O)NC2(CCCCC2C)C1=O (stereo not given)	.	6.1	3.5	4.4	2.1	5.4
C=CCn1c(O)c(C=Nc2ccccc2)sc1=S	5.3	4.6	8.7	6.4	-4.0	4.5
O=C(Cn1c2ccccc2c(=O)c2ccccc21)NN=Cc1cc([N+](=O)[O-])ccc1N1CCCCCC1	.	7.8	.	.	.	.
CCOc1cc(NCc2ccccc2)c2ncn(C(C)C)c2c1	22.3	-1.1	0.8	12.6	1.9	12.0
O=C(COC(=O)C12CC3CC(CC(C3)C1)C2)NCc1ccccc1	3.3	2.8	7.0	29.3	-0.3	6.3
CC1Oc2ccccc2C=C1C=NNC(=O)c1ccncc1 (stereo not given)	.	4.0	.	.	.	.
CCn1c(SCC(=O)NN=C/C=C/c2ccccc2[N+](=O)[O-])nnc1-c1ccc(Cl)cc1	.	4.3	.	.	.	.
COCCCNC(=O)C(=O)NN=Cc1cc2c(cc1Br)OCO2	.	9.8	.	.	.	.
COC/C=C/C1=CC2=CC(=O)C(C)(OC(=O)c3cnc4ccccc4n3)C(=O)C2=CO1 (stereo not given)	54.8*	.	.	.	.	.
CC(=NNS(=O)(=O)c1ccc(Br)cc1)c1ccncc1	.	0.0	.	.	.	.
COc1ccc(S(=O)(=O)N2CCCCCC2)cc1N(C)S(=O)(=O)c1ccccc1	5.1	6.3	-1.8	8.8	12.2*	3.9
Cc1cc(C)c(C=NNC(=O)c2nnn(-c3nonc3N)c2CN2CCC(C)CC2)c(C)c1	.	5.6	.	.	.	.
CN(Cc1c(C(=O)N/N=C/c2ccc(O)cc2)nnn1-c1nonc1N)c1ccccc1	0.2	.	-3.2	-2.1	24.1*	3.0
CC(C)C(C(=O)Nc1nccs1)c1ccc(Cl)cc1 (stereo not given)	-0.4	-0.9	7.9	9.5	2.2	36.4*
Cc1ccc(SCc2cn3c(C)csc3n2)cc1	2.1	-0.1	0.5	-1.9	-7.5	52.9*
Cc1cc(C)cc(C(=O)OCC(=O)NC(=O)NC2CCCC2)c1	3.3	4.6	7.9	10.9	-0.1	0.8
Oc1cccc(/C=N/N=C/c2cccc(O)c2O)c1O	5.4	.	-3.9	-15.5	-2.4	-8.0
COc1ccc(NC(=O)CN(C)C(=O)Cc2c(C)nc3ccccc3c2C)cc1	27.4*	-2.4	1.1	3.4	-0.8	-1.5
CCn1ncc(/C=C2/SC(=S)NC2=O)c1C	6.3	7.0	10.4	2.0	11.8*	-2.5
O=C(CSc1nc2ccccc2s1)Nc1ccc(Cl)c(C(=O)O)c1	-2.7	2.9	8.2	3.8	1.1	12.3
O=C(NN=Cc1cccc(F)c1)c1ccc(Cl)cc1	.	3.7	.	.	.	.
Cc1ccc(C)c(S(=O)(=O)NN=Cc2ccc(N(C)C)cc2)c1	.	7.9	.	.	.	.
Cc1c(NS(=O)(=O)c2cccs2)cccc1-c1nc2cccnc2s1	14.9	-13.4	2.2	-6.7	-1.0	1.0
CC(=O)NN=Cc1cc(C(C)C)cc(C=NNC(C)=O)c1O	.	-5.7	.	.	.	.
OCC(O)C=NNc1nc2ccccc2s1 (stereo not given)	.	5.8	.	.	.	.
SMILES	pPAFAH inh	UCH37 inh	PAFAH1B3 inh	PAFAH2 FP inh	GRIN3A LBD mod	PAFAH1B2 FP inh
CCCCOc1ccc(C2OC34CCCCC3C(C#N)(C#N)C2(C#N)C(=N)O4)cc1 (stereo not given)	23.9	.	56.5*	42.4*	-2.8	38.5*
Cc1nc(NC(=O)c2ccccc2O)sc1C	1.3	-15.4	10.6	0.5	0.3	3.1
COc1ccc(C=NN(C)c2cc(=O)n(C)c(=O)[nH]2)cc1OC	.	7.9	.	.	.	.
Cc1nc2c(C(=O)NCCC(C)C)c[nH]n2c(=O)c1Cc1ccccc1F	30.8*	-3.8	19.3	6.1	-28.4	5.6
O=C(CON=Cc1cccc([N+](=O)[O-])c1)NC1CCCCCC1	.	-1.0	.	.	.	.
O=[N+]([O-])c1ccccc1NC(=S)NN=Cc1ccc(O)c(O)c1	.	7.7	.	.	.	.
CCOc1cc(C=NNC(=O)c2cccc(S(=O)(=O)N3CCCC3)c2)ccc1OCC(=O)N(C)C	.	2.9	.	.	.	.
Cc1cc(CSc2nc(C)cc(=O)[nH]2)c2ncccc2c1	4.9	2.5	11.8	0.1	-1.7	7.8
CCN(Cc1ccccc1)c1ccc(C=NNC(=O)c2cccc(S(=O)(=O)N3CCOCC3)c2)cc1	.	-87.5	.	.	.	.
C/C(C=NNC(=O)c1cccs1)=C/c1ccccc1	.	4.0	.	.	.	.
CC(CC(=O)NCc1ccco1)=NNC(=O)Cc1ccc(Cl)cc1	.	32.4*	.	.	.	.
Cc1cc(C)cc(N2C(=O)CC(c3ccccc3)CC2=O)c1	-3.4	-1.8	4.0	8.0	17.3*	4.3
O=C(CCS(=O)(=O)c1ccc2c(c1)NC(=O)CS2)NCCc1ccc(Cl)cc1	5.0	3.8	5.8	1.4	-0.8	26.0*
O=C(CC1SC(=Nc2ccccc2)N(CCCCO)C1=O)NCc1ccccc1 (stereo not given)	4.7	25.9*	3.0	-3.4	1.3	0.7
CCOc1cc(C=NNC(=O)CN2CCOCC2)ccc1OCc1ccccc1	.	2.0	.	.	.	.
Cc1ccc(C(=O)NNC(=O)C2CCN(S(=O)(=O)c3ccc(Cl)cc3)CC2)cc1	4.6	-1.0	-0.6	7.5	-3.2	26.4*
CCOC(=O)/C(=N\Nc1ccc(Cl)cc1)c1csc(Nc2ccccc2)n1	17.5	.	2.9	22.8	26.7*	-0.6
Cc1ccc(N2C(=O)C(Cl)=C(NCCO)C2=O)c(C)c1	2.2	3.6	2.8	-1.6	361.4*	-0.8
Clc1ccc2ccc3cccnc3c2n1	.	0.8	2.9	13.4	2.9	6.3
O=C1N=C(O)CN1N=Cc1ccc(-c2ccc([N+](=O)[O-])cc2)o1	.	5.1	.	.	.	.
Cc1ccsc1C=NNC(=O)c1c[nH]c2ccccc12	.	7.9	.	.	.	.
CC(=NN=C(N)N)c1ccc(Cl)cc1	.	6.2	.	.	.	.
CC(CCc1ccccc1)NC(=O)COC(=O)C12CC3CC(CC(Br)(C3)C1)C2 (stereo not given)	4.1	4.2	7.4	-6.0	-15.7	45.3*
COc1ccc(NC(=O)CN(C)C(=O)c2cc(-c3ccc(Cl)cc3)nc3ccccc23)cc1	2.1	1.2	-9.7	-4.5	13.5*	17.4
Cc1cccc(COc2ccc(/C=N/NC(=O)c3nnn(-c4nonc4N)c3CN3CCCCC3)cc2)c1	-3.1	.	6.0	-12.6	12.9*	-7.7
CN(C)S(=O)(=O)c1cccc(NC(=S)NC23CC4CC(CC(C4)C2)C3)c1	3.4	2.0	-0.3	6.7	10.3*	8.2
CC(=O)c1ccc(NC(=O)c2ccc(COc3ccccc3[N+](=O)[O-])o2)cc1	-4.2	1.9	6.9	-2.7	12.6*	-2.4
Cc1cccc(NC(=S)NCC23C=CC(O2)C2C(=O)N(c4ccc(Cl)cc4)C(=O)C23)c1 (stereo not given)	6.4	0.4	-1.4	-7.2	11.8*	9.5
Cc1cc(NN=Cc2ccc(O)c(C)c2O)nc(-c2ccccc2O)n1	.	-2.4	.	.	.	.
O=C(CSc1nnc(NC(=O)c2ccco2)s1)Nc1ccccc1	-1.4	6.6	12.0	-0.7	2.9	12.2
